Data taken from ChEMBL document CHEMBL4513216, “Probing the Open Global Health Chemical Diversity Library for Multistage-Active Starting Points for Next-Generation Antimalarials” (ACS Infect Dis, 2020).

Experiment: Toxicity liver stage against HepG2, at 10uM
Format: cell-based
Design: test concentration 10 uM, cell line HepG2-A16-CD81EGFP
Settings: human, HepG2-A16-CD81EGFP cells; read-out: INHIBITION
Method in brief: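 Uninfected HepG2-A16-CD81EGFP cells, 3 × 10^3 per well, 1536-well, plated on prespotted compound at 10 μM final, parasite-free screening media added to match infected plates; puromycin 10 μM positive, DMSO 0.5% negative; run in parallel with 48 h PbLuc assay at 37 °C, 5% CO2; viability by CellTiter-Glo luminescence, normalized to controls.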

| SMILES | cytotoxicity at 10 µM [%] |
| --- | --- |
| c1ccc2c(Cc3nnc([C@H]4CCN(CC5CC5)C4)o3)c[nH]c2c1 | 4.73 |
| CC(C)C1SCC(=O)Nc2c1cnn2-c1ccc(Cl)cc1F (configuration not stated) | 17.2 |
| Cc1cnc2n(c1=O)C(CC(=O)NCc1cccs1)CS2 (configuration not stated) | 4.68 |
| Cc1nnc2ccc(OCCNS(C)(=O)=O)nn12 | -6.02 |
| CCS(=O)(=O)N1CCC(c2nnc(C(F)(F)F)o2)CC1 | -11 |
| CN(C)c1ccc(C(O)CNC(=O)NCCCc2ccccc2)cc1 (configuration not stated) | -10 |
| O=C(NCCn1nc(-n2cncn2)ccc1=O)c1ccsc1 | 1.99 |
| Cc1cc(S(=O)(=O)N2CCC(S(C)(=O)=O)C2)ccc1F (configuration not stated) | 0.246 |
| COC(=O)c1ccc(C(=O)NCc2nn(C)c3c2COCC3)cc1 | 7.91 |
| O=C(Cc1cccs1)Nc1cnn(C2CCOC2)c1 (configuration not stated) | -7.86 |
| CC(C)NC(=O)N1CC[C@@H]2[C@@H]1CC(=O)N2Cc1cccnc1 | 4.67 |
| CC[C@H]1N(Cc2ccc(OC)cc2)CCC[C@]12CCC(=O)N2C | -5.6 |
| O=C(CC1CC1)N1CCCC2(CCC(=O)N2CC2CC2)CC1 (configuration not stated) | 0.964 |
| Cc1nc(CN2CCC3(CC2)NC(=O)CC3c2cccnc2)cs1 (configuration not stated) | -2.27 |
| Cc1ccoc1C(=O)N1CC(C(=O)NCC2CC2)C2(CCOCC2)C1 (configuration not stated) | -3 |
| O=c1[nH]nc2c(S(=O)(=O)N3CCCC3)cccn12 | -4.52 |
| CCc1c(C(=O)O)nnn1-c1cccc(C)c1C | -16.1 |
| Cc1c(CN2CCOCC2)c(O)n(CCc2ccccc2)c(=O)c1C#N | 4.1 |
| CCOCCCNC(=O)c1cc(OC)c2ccoc2c1 | 6.51 |
| Cc1cc(C)n(CC(=O)Nc2cc(-c3ccncc3)[nH]n2)n1 | -5.77 |
| O=C(CCn1cccn1)N1CCC(c2nnc(-c3ccsc3)o2)CC1 | 4.25 |
| CNC(=O)C1CCCN(C(=O)c2cncs2)C1 (configuration not stated) | 4.94 |
| CSc1ncc(C(=O)NCCn2nccc2C)cn1 | 2.86 |

| SMILES | cytotoxicity at 10 µM [%] |
| --- | --- |
| Oc1cc(CC2COCCN(CC3(O)CCOCC3)C2)ncn1 (configuration not stated) | 8.08 |
| OCCN1CCCCC1c1cc[nH]n1 (configuration not stated) | -1.71 |
| CNC(=O)CNC(=O)Nc1ccc(Br)c(F)c1 | 5.44 |
| N#Cc1cn(C2CC2)c(=O)n(Cc2noc(-c3cccs3)n2)c1=O | 13 |
| CC(C)n1nnnc1-c1ccc(NC(=O)C(C)(C)C#N)cc1F | -7.36 |
| N#CCCN(C(=O)COC1CCCC1)C1CC1 | -4.14 |
| COc1c(C2CCCN2Cc2nnc(C3CC3)n2C)c(C)nn1C (configuration not stated) | 7.06 |
| CN(CCc1ccccn1)C(=O)Cn1cc(-c2ccccc2)nn1 | 0.788 |
| Cc1nc(C)c(C(=O)Nc2ccc(-c3nnc(N(C)C)o3)cc2)o1 | 1.87 |
| CC(c1ccco1)N(C(=O)Cn1nc2n(c1=O)CCCCC2)C1CC1 (configuration not stated) | -6.17 |
| CC(c1ccco1)N(C)C(=O)NCCOc1ccc(C#N)cc1 (configuration not stated) | -2.98 |
| O=C(c1cc(C2CC2)[nH]n1)N1CCN(c2nccs2)CC1 | 1.39 |
| O=C1CN(C(=O)c2cc(Cl)ccc2F)c2ccncc2N1 | 5.92 |
| CC(C)(C(=O)NCCS(N)(=O)=O)c1cccc(Br)c1 | -8.35 |
| O=c1[nH]c(CCN2CCN(CC(F)(F)F)CC2)nc2ccccc12 | 4.44 |
| N#Cc1cc(CSCCN2CCOCC2)ccc1F | -7.73 |
| CC(C)N(C)S(=O)(=O)N1CCCC1CC(=O)c1cccs1 (configuration not stated) | 5.17 |
| Cn1nccc1CNS(=O)(=O)c1cc(F)ccc1Br | 11.8 |
| NC(=O)NC(=O)CCN(Cc1ccccc1)CC1CCOCC1 | -1.86 |
| CC(C)c1nnc2n1CC(CNCc1ccsc1)CC2 (configuration not stated) | -1.61 |
| O=C(NCCNc1ncccn1)N1CCCC1c1ccc(F)cc1 (configuration not stated) | 0.932 |
| CCN(CC)C(CNC(=O)c1ccc(S(=O)(=O)NC)cc1)c1ccco1 (configuration not stated) | -13.5 |
| CN1CCCN(C(=O)c2cnsn2)c2cc(Cl)ccc21 | -7.34 |

| SMILES | cytotoxicity at 10 µM [%] |
| --- | --- |
| Cc1ccsc1CN(C)Cn1nccc1-c1cccnc1 | 7.49 |
| CS(=O)(=O)CCSc1n[nH]c(-c2ccc3c(c2)CCC3)n1 | -2.14 |
| Cn1nc(C(=O)N(CC(F)(F)F)c2cccc(Cl)c2)ccc1=O | 7.48 |
| CCNC(=O)CN1CCSC2(CCCCC2)C1 | -2.64 |
| O=C(Cc1ccc(S(=O)(=O)C(F)F)cc1)N1CCCC1 | -13.5 |
| O=C1C(Sc2nnnn2C2CC2)CCN1c1ccccc1F (configuration not stated) | 4.05 |
| CC(C)N(CCCNC(=O)C1CC1)S(C)(=O)=O | -5.55 |
| Cc1noc(CCCc2nc(C3CCOC3)no2)n1 (configuration not stated) | 3.5 |
| O=C(C1CCCN(CCc2ccc3c(c2)CCO3)C1)N1CCCC1 (configuration not stated) | -19.8 |
| Cc1ccc2nc(C)c(C)c(C(=O)N3CCS(=O)(=O)CC3)c2c1 | 3.24 |
| CN(CCO)Cc1nnc(C2CCN(CC(C)(C)C)CC2)n1C | 1.89 |
| CCN(CC)c1ncccc1CNCc1cc2ccccc2s1 | 4.43 |
| COc1cccc(-n2cc(-c3ccnc(N[C@H](CO)C(C)C)n3)cn2)c1 | -2.04 |
| O=C(c1cc(-c2ccc(O)cc2)n[nH]1)N1CCCC1c1cccnc1 (configuration not stated) | -4.09 |
| C[C@@H]1CN(S(=O)(=O)c2ccc(F)cc2Cl)C[C@]1(C)O | -2.83 |
| O=C(NCc1ccc(CO)cc1)C1CCOc2ccccc2C1 (configuration not stated) | -3.54 |
| Cc1nc2c(c(NCC(=O)NC(C)C)n1)Cc1ccccc1OC2 | 4.81 |
| O=C(CCCOCc1ccccc1)N1CCCC(c2ncc[nH]2)C1 (configuration not stated) | 8.54 |
| COc1ccc(-n2c(COC(C)C)n[nH]c2=O)cc1 | 3.45 |
| O=S(=O)(CC1CC1)c1ncc(CN2CCSCC2)n1CC1CCCO1 (configuration not stated) | -1.07 |
| CCCc1cc(NCc2ccc(CO)cc2)n2nccc2n1 | -14.1 |
| O=C(c1ccc(=O)[nH]c1)N1CCCC1c1nc2cc(F)ccc2[nH]1 (configuration not stated) | 14.3 |
| CC(C)c1cc(C2CCCN2C(=O)CN2C(=O)CCNC2=O)no1 (configuration not stated) | 18.8 |

| SMILES | cytotoxicity at 10 µM [%] |
| --- | --- |
| CN(C)c1nc2c(c(=O)[nH]1)CCN(C(=O)C1CCCO1)C2 (configuration not stated) | -43.3 |
| COc1cc(NCC(c2ccccn2)N2CCOCC2)ncn1 (configuration not stated) | -49.1 |
| Cc1cc2nc(C(C)C)cc(N3CCN(S(N)(=O)=O)CC3)n2n1 | -11.3 |
| O=C(NC1CCCC1)N1C[C@H]2CN(c3ccccn3)C[C@@]2(C(=O)O)C1 | 6.12 |
| CCCc1ccc(CN2C[C@H]3C(=O)N(CC4CC4)C[C@@]3(C(=O)O)C2)o1 | -3.86 |
| COCCOCC(=O)N(Cc1cccc(C)c1)C(C)C | -12.4 |
| Cc1cc(C)n(NC(=O)c2cccc3c2OCC3)c(=O)c1 | 1.91 |
| CCc1noc(C)c1-c1nc(Cc2cccs2)nn1C1CCN(C)CC1 | -17.3 |
| CN1CCN(C2CCN(CCOc3cccc(F)c3)CC2)C1=O | -2.45 |
| CC(C)c1n[nH]c(C2CN(C(=O)c3cn4ccccc4n3)CCO2)n1 (configuration not stated) | 0.153 |
| Cc1nc(C)n(CC2CN(Cc3ccccc3C#N)CCO2)n1 (configuration not stated) | -8.8 |
| O=C(c1cc(-c2cccs2)on1)N1CCCCC1Cn1cccn1 (configuration not stated) | -2.93 |
| CC(C)c1ncncc1C(=O)N1CCN(Cc2ccccn2)CC1 | -2.87 |
| CCc1nc(C2CCCN2C(=O)Cc2cccs2)no1 (configuration not stated) | -7.85 |
| Cc1ncsc1C(=O)N(Cc1cccs1)C1CC1 | -6.13 |
| CC(C)N1CC(C(=O)NCc2cccnc2-n2cccn2)CC1=O (configuration not stated) | -10.8 |
| Cc1cnn(CC2CCCN2Cc2c(C)noc2C)c1 (configuration not stated) | -15.8 |
| CC(C)(C)n1cc(C(=O)N2CCN(Cc3ccco3)CC2)cn1 | -7.36 |
| CCC1CN(CC(=O)N2CCCC2)CCN1CCOC (configuration not stated) | -4.22 |
| Cc1nc(C)n(CC2CCCCN2Cc2nnc(C3CC3)o2)n1 (configuration not stated) | -10.7 |
| CC(C)c1nn(C)c(N(C)C)c1CNCC(O)c1ccccc1F (configuration not stated) | -5.87 |
| CN(Cc1ccsc1)C(=O)c1cccc(F)c1 | -2.45 |
| CC(C)CN1CCN(C(=O)Nc2cc(C(F)(F)F)c[nH]c2=O)CC1 | -3.43 |

| SMILES | cytotoxicity at 10 µM [%] |
| --- | --- |
| CCOCC(O)CN1CCN(C(=O)c2cccnc2OC)CC1 (configuration not stated) | -4.71 |
| CC(C)=CCN(C)C1CCCN(Cc2noc(C)n2)C1 (configuration not stated) | -19.6 |
| CC(NCc1c(C(C)C)nn(C)c1N1CCOCC1)C(N)=O (configuration not stated) | -5.23 |
| O=C(Nc1ccccc1OC(F)F)C1=NN(c2ccccc2)C(=O)CN1 | -3.58 |
| CCc1n[nH]c(C2CN(C(=O)c3cc4c(s3)CCCC4)CCO2)n1 (configuration not stated) | -10.1 |
| CC(C)c1n[nH]c(C2CN(C(=O)CCn3ccccc3=O)CCO2)n1 (configuration not stated) | 4.48 |
| Cc1cnc(CN(C)CC2CCCN2c2cccnn2)cn1 (configuration not stated) | -0.241 |
| CCc1n[nH]c(C2CN(C(=O)c3cnc[nH]3)CCO2)n1 (configuration not stated) | -0.481 |
| c1cnn(CCNCc2csc(-c3ccsc3)n2)c1 | 1.97 |
| CC(C)CN1CCC2(CC1)CN(C(=O)C(C)C)C2 | -2.16 |
| O=C(NCc1cncc2c1CCN(Cc1ccoc1)C2)C1CC1 | 4.03 |
| Cc1cccc(CN2CC[C@@H]3[C@@H]2CCN3C(=O)c2ccoc2C)n1 | -3.99 |
| O=C1CC[C@H]2[C@H](CCN2C(=O)C2CCCO2)N1Cc1cccnc1 (some centres not stated) | -8.6 |
| CCOC(=O)[C@]12CCCN(Cc3nccs3)C[C@H]1CN(S(C)(=O)=O)C2 | -5.79 |
| COc1ncccc1CN1C[C@@H]2COC[C@]2(CNS(C)(=O)=O)C1 | 8.01 |
| FC(F)(F)c1ccnc(N2C[C@H]3CCN(c4cccnc4)C[C@H]3C2)n1 | 6.88 |
| OC(CN1CCN(Cc2cc(F)cc(F)c2)CC1)C1CC1 (configuration not stated) | 11.5 |
| Cc1ccc(CN2CCC3(CC2)CCN(C(=O)c2cccn2C)C3)cc1 | -2.6 |
| Cc1ccoc1C1=NNC(=CN2CCn3c(nnc3C3CC3)C2)O1 | 7.65 |
| Cn1cnnc1SCC(=O)N1C[C@@H]2CC[C@H]1CN(Cc1cccnc1)C2 | -2.82 |
